According to ChEMBL document CHEMBL1208664, “Structure-activity relationship studies of acridones as potential antipsoriatic agents. 1. Synthesis and antiproliferative activity of simple N-unsubstituted 10H-acridin-9-ones against human keratinocyte growth” (Eur J Med Chem, 2010):

Tests used:
HaCaT [1] = assay: Antiproliferative activity against human HaCaT cells after 48 hrs by phase contrast microscopy; assay type: functional, cell-based
Summary of the method: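 HaCaT keratinocytes were treated for 48 h, then dispersed cells were counted under phase-contrast microscopy. Inhibition = (1 − test/control) × 100, with test mean N=3 against control N=6–8. Significance was by Student's t-test.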

[2] = system: Radical scavenging activity; assay: Antioxidant activity assessed as DPPH free radical scavenging activity after 30 mins; assay type: functional; settings: in the assay text read “after 20 mins” for “after 30 mins”
Summary of the method: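 Test compound in EtOH was mixed with an equal volume of DPPH in EtOH. The mix was shaken 30 s, held in the dark at RT for 20 min, shaken again 30 s, and the drop in absorbance at 520 nm was read. Scavenging % = (1 − test/control absorbance) × 100, with test N=3 and control N=8. EC50 came from nonlinear regression. NDGA and α-tocopherol were positive controls.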

HaCaT [3] = assay: Antiproliferative activity against human HaCaT cells assessed as LDH release at 2 uM after 4 hrs by UV method

| SMILES | IC50 (HaCaT [1]) [µM] | EC50 [2] [µM] | Activity (HaCaT [3]) [mU/ml] | IC50 [2] [µM] |
| --- | --- | --- | --- | --- |
| O=c1c2ccccc2[nH]c2cc(O)ccc12 | > 50 | – | – | – |
| COc1ccc(C(N)=O)c2[nH]c3ccccc3c(=O)c12 | 8.8 | > 60 | 66.5 | – |
| COC(=O)c1ccc(O)c2c(=O)c3ccccc3[nH]c12 | 5.2 | > 60 | 58.8 | – |
| COC(=O)c1ccc(OC)c2c(=O)c3ccccc3[nH]c12 | 10.8 | > 60 | 63.7 | – |
| O=C(O)c1ccc(O)c2c(=O)c3ccccc3[nH]c12 | 49.2 | > 60 | – | – |
| COc1ccc(C(=O)O)c2[nH]c3ccccc3c(=O)c12 | > 50 | > 60 | – | – |
| O=c1c2ccccc2[nH]c2cc(OCc3ccccc3)cc(O)c12 | 47.8 | – | – | – |
| O=c1c2ccccc2[nH]c2cc(OCCc3ccccc3)cc(O)c12 | 21 | – | – | – |
| CC(=O)c1ccc2[nH]c3ccccc3c(=O)c2c1O | 17.1 | > 60 | – | – |
| O=C(c1ccccc1)c1ccc2[nH]c3ccccc3c(=O)c2c1O | 1.6 | > 60 | 88.9 | – |
| CC(=O)Oc1cccc2[nH]c3ccccc3c(=O)c12 | 21.5 | – | – | – |
| O=C(Oc1cccc2[nH]c3ccccc3c(=O)c12)c1ccccc1 | 12.4 | > 60 | – | – |
| O=c1c2c(O)cccc2[nH]c2cccc(O)c12 | 39.5 | > 60 | – | – |
| COc1cccc2[nH]c3cccc(OC)c3c(=O)c12 | > 50 | – | – | – |
| O=c1c2ccccc2[nH]c2c(O)cccc12 | > 50 | 6.8 | – | – |
| COc1ccc2c(=O)c3ccccc3[nH]c2c1 | > 50 | – | – | – |
| COc1cccc2c(=O)c3ccccc3[nH]c12 | > 50 | > 60 | – | – |
| O=c1c2ccccc2[nH]c2c(O)ccc(O)c12 | 10 | 8.8 | 61.2 | – |
| COc1ccc(OC)c2c(=O)c3ccccc3[nH]c12 | > 50 | > 60 | – | – |
| COc1ccc(O)c2c(=O)c3ccccc3[nH]c12 | 17.5 | > 60 | – | – |

| SMILES | IC50 (HaCaT [1]) [µM] | EC50 [2] [µM] | Activity (HaCaT [3]) [mU/ml] | IC50 [2] [µM] |
| --- | --- | --- | --- | --- |
| O=c1c2ccc(O)cc2[nH]c2cccc(O)c12 | 4.5 | > 60 | 77.7 | – |
| COc1ccc2c(=O)c3c(OC)cccc3[nH]c2c1 | > 50 | – | – | – |
| O=c1c2cc(O)ccc2[nH]c2cccc(O)c12 | 48.8 | 3.9 | – | – |
| COc1ccc2[nH]c3cccc(OC)c3c(=O)c2c1 | > 50 | – | – | – |
| O=c1c2cccc(O)c2[nH]c2cc(O)cc(O)c12 | 8.4 | 15 | 69.9 | – |
| O=c1c2c(O)cccc2[nH]c2cc(O)cc(O)c12 | 2 | > 60 | 69.3 | – |
| COc1cc(OC)c2c(=O)c3c(OC)cccc3[nH]c2c1 | 45.3 | – | – | – |
| COc1cccc2[nH]c3cc(O)cc(O)c3c(=O)c12 | 28.3 | – | – | – |
| COc1ccc(O)c2c(=O)c3c(O)cccc3[nH]c12 | > 50 | > 60 | – | – |
| COc1ccc(OC)c2c(=O)c3c(OC)cccc3[nH]c12 | > 50 | > 60 | – | – |
| Cc1cc(O)c2c(=O)c3ccccc3[nH]c2c1 | > 50 | – | – | – |
| Cc1cc(O)cc2[nH]c3ccccc3c(=O)c12 | 27.3 | – | – | – |
| Cc1ccc2c(=O)c3c(O)cc(O)cc3[nH]c2c1 | > 50 | – | – | – |
| Cc1ccc(O)c2c(=O)c3ccccc3[nH]c12 | 25.7 | > 60 | – | – |
| COc1ccc(C)c2[nH]c3ccccc3c(=O)c12 | 46.7 | > 60 | – | – |
| O=c1c2ccccc2[nH]c2c(Cl)ccc(O)c12 | 26.3 | > 60 | – | – |
| COc1ccc(Cl)c2[nH]c3ccccc3c(=O)c12 | 43.8 | > 60 | – | – |
| O=c1c2ccccc2[nH]c2c([N+](=O)[O-])ccc(O)c12 | 47.3 | > 60 | – | – |
| COc1ccc([N+](=O)[O-])c2[nH]c3ccccc3c(=O)c12 | > 50 | > 60 | – | – |
| Nc1ccc(O)c2c(=O)c3ccccc3[nH]c12 | > 50 | 7.6 | – | – |

| SMILES | IC50 (HaCaT [1]) [µM] | EC50 [2] [µM] | Activity (HaCaT [3]) [mU/ml] | IC50 [2] [µM] |
| --- | --- | --- | --- | --- |
| COc1ccc(N)c2[nH]c3ccccc3c(=O)c12 | > 50 | 7.7 | – | – |
| N#Cc1ccc(O)c2c(=O)c3ccccc3[nH]c12 | 27.9 | > 60 | – | – |
| COc1ccc(C#N)c2[nH]c3ccccc3c(=O)c12 | > 50 | > 60 | – | – |
| NC(=O)c1ccc(O)c2c(=O)c3ccccc3[nH]c12 | 4.7 | > 60 | 68.1 | – |
| Cc1cccc2c(O)c3c(O)cc(O)cc3nc12 | > 50 | – | – | – |
| COc1cc(O)c2c(O)c3cccc(OC)c3nc2c1 | 34.3 | – | – | – |
| O=c1c2ccccc2[nH]c2ccc(O)cc12 | > 50 | 2.7 | – | – |
| COc1cc(O)c2c(=O)c3ccccc3[nH]c2c1 | 46.3 | – | – | – |
| COc1cccc2[nH]c3ccccc3c(=O)c12 | > 50 | > 60 | – | – |
| COc1cc(OC)c2c(=O)c3ccccc3[nH]c2c1 | > 50 | – | – | – |
| O=c1c2ccccc2[nH]c2cc(O)cc(O)c12 | 19.8 | > 60 | – | – |
| COc1ccc2[nH]c3ccccc3c(=O)c2c1 | > 50 | – | – | – |
| O=c1c2ccccc2[nH]c2cccc(O)c12 | > 50 | > 60 | – | – |
| Cc1cccc2nc3cc(O)cc(O)c3c(O)c12 | 0.8 | > 60 | 71.5 | – |
| COc1cccc2c(O)c3c(O)cc(O)cc3nc12 | 21.3 | – | – | – |
| Cc1c(C)c2c(c(C)c1O)CC[C@@](C)(CCC[C@H](C)CCC[C@H](C)CCCC(C)C)O2 [ALPHA-TOCOPHEROL] | – | – | – | 8.2 |
| O=C1c2c(O)cccc2Cc2cccc(O)c21 [ANTHRALIN] | – | 16.7 | 122.8 | – |
| CC(Cc1ccc(O)c(O)c1)C(C)Cc1ccc(O)c(O)c1 (stereo not given) [NORDIHYDROGUAIARETIC ACID] | – | – | – | 4.2 |
